Data from article PMC12377326 (RSC Advances, 2025).
“And” between values parts separate entries of the source, which are not always exact repeats. Equal values may be shown once.

How the values were obtained:
hCA I = hCA I (Homo sapiens, UniProt P00915); assay: hCA I counterscreen; assay type: biochemical; settings: for S I = (IC50 hCA I, nM)/(IC50 hCA IX, nM): selectivity for CA IX over CA I
Summary of the method: (§1)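 Recombinant human enzymes, >95% pure: hCA I (Ala2–Phe261) for line 1 and hCA II (Ser2–Lys260) for line 2. Run under the same conditions as the hCA IX assay at 25 °C. IC50 is the mean ± SD, n = 3. Where solubility prevented a full titration, IC50 was extrapolated from the linear range of the curve. Selectivity index = IC50 (hCA I or hCA II, nM)/IC50 (hCA IX, nM).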

hCA IX [1] = target: T1, hCA IX (Homo sapiens, UniProt Q16790); assay: Steady-state CO2-hydrase enzyme kinetics; assay type: biochemical; settings: Lineweaver–Burk and Michaelis–Menten plots; unchanged Km, reduced Vmax
hCA II = hCA II (Homo sapiens, UniProt P00918); assay: hCA II counterscreen; assay type: biochemical; settings: for S II = (IC50 hCA II, nM)/(IC50 hCA IX, nM): selectivity for CA IX over CA II
Summary of the method: as §1

hCA IX [2] = target: T1, hCA IX; assay: biochemical; settings: stopped-flow CO2-hydrase assay

Sequence of hCA I (P00915 2-261): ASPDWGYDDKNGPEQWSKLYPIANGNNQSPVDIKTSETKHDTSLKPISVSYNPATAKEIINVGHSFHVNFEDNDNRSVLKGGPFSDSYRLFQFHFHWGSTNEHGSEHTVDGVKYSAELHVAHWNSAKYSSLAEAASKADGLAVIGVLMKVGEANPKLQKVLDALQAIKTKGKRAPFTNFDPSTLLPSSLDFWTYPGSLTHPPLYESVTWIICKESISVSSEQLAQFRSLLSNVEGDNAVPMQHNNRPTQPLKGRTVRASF

Row | Structure (SMILES) | IC50 (hCA I) [nM] | S I = (IC50 hCA I, nM)/(IC50 hCA IX, nM) (hCA I) | mode of inhibition (hCA IX [1]) | IC50 (hCA II) [nM] | S II = (IC50 hCA II, nM)/(IC50 hCA IX, nM) (hCA II) | S I = (IC50 hCA I, nM)/(IC50 hCA IX, nM) (hCA I; listed as palustric) | S II = (IC50 hCA II, nM)/(IC50 hCA IX, nM) (hCA II; listed as palustric) | S I = (IC50 hCA I, nM)/(IC50 hCA IX, nM) (hCA I; listed as pimaric) | IC50 (hCA IX [2]; IC50 CA IX (printed in μM), mean ± SD) [µM] | IC50 (hCA IX [2]; IC50 hCA IX, pH 7.4, 25 °C, mean ± SD (n = 3)) [µM] | S II = (IC50 hCA II, nM)/(IC50 hCA IX, nM) (hCA II; listed as pimaric)
1 | CC(C)C1=CC[C@H]2C(=C1)CC[C@@H]1[C@]2(C)CCC[C@@]1(C)C(=O)O [Levopimaric acid, levopimaric acid] | 1500 ± 120 | 10 and 10.2 | non-competitive | 680 ± 50 | 4.6 |  |  |  |  |  | 
2 | CC(C)C1=CC2=C(CC1)[C@@]1(C)CCC[C@@](C)(C(=O)O)[C@@H]1CC2 [Palustric acid, palustric acid] | 2250 ± 200 | 7.8 | non-competitive | 1450 ± 120 | 5.0 | ≈ 8 | ≈ 5 |  |  |  | 
3 | C=C[C@@]1(C)C=C2CC[C@@H]3[C@](C)(CCC[C@@]3(C)C(=O)O)[C@H]2CC1 [Pimaric acid, pimaric acid] | 2700 ± 250 | 7.9 | non-competitive | 1620 ± 130 | 4.8 |  |  | ≈ 8 | 0.341 ± 0.0064 | 0.341 ± 0.00637 | ≈ 5
